According to ChEMBL document CHEMBL1156555, “Synthesis and anti-inflammatory activity of 2-aryloxy methyl oxazolines” (Bioorg Med Chem Lett, 2008):

Key:
Rattus norvegicus [1] = experiment: Toxic ulcerogenic effect in albino rat assessed as incidence of ulcer at 200 mg/kg, po; type: toxicity, organism-based; design: dose 200 mg/kg, route oral; conditions: in vivo
Procedure, shortened: (§1)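 Rats (200–230 g) in groups of 10 were fasted 24 h, then given the compound orally. They were killed 5 h after dosing. Stomach and small intestine were examined under a microscope for hyperemia, epithelial shedding, petechiae, frank haemorrhage, and erosion or ulceration with or without perforation. Any of these criteria counted as ulcerogenic.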

[2] = Acute toxicity in albino rat assessed as mortality after 24 hrs; type: organism-based; conditions: in vivo, read-out: ALD50
Procedure, shortened: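 Albino rats (200–230 g), groups of 10, given test compounds intraperitoneally at several dose levels. Percent mortality per group recorded 24 h after dosing. ALD50 calculated from the mortality data by a previously described method.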

Rattus norvegicus [3] = experiment: Antiinflammatory activity in po dosed albino rat assessed as inhibition of carrageenan-induced paw edema administered 30 mins prior to challenge; type: functional
Rattus norvegicus [4] = experiment: Antiinflammatory activity in albino rat assessed as inhibition of carrageenan-induced paw edema at 20 mg/kg, po administered 30 mins prior to challenge relative to control; type: functional
Procedure, shortened: (§2)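 Groups of five rats (200–230 g) were dosed orally. After 30 min, 0.2 ml of 1% carrageenan in 0.9% NaCl was injected subcutaneously into the hind-paw plantar aponeurosis. Paw volume was read by water plethysmometer before and at 3 h. % inhibition = (1 − vt/vc) × 100, using mean relative oedema changes against five carrageenan-only controls.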

Rattus norvegicus [5] = experiment: Toxic ulcerogenic effect in albino rat assessed as incidence of hyperemia at 100 mg/kg, po; type: toxicity, organism-based; design: dose 100 mg/kg, route oral; conditions: in vivo; procedure, shortened: as §1
Rattus norvegicus [6] = experiment: Toxic ulcerogenic effect in albino rat assessed as incidence of hyperemia at 200 mg/kg, po; type: toxicity, organism-based; design: dose 200 mg/kg, route oral; conditions: in vivo; procedure, shortened: as §1
Rattus norvegicus [7] = experiment: Toxic ulcerogenic effect in albino rat assessed as incidence of hyperemia at 400 mg/kg, po; type: toxicity, organism-based; design: dose 400 mg/kg, route oral; conditions: in vivo; procedure, shortened: as §1
Oryctolagus cuniculus = species: Oryctolagus cuniculus; experiment: Inhibition of cyclooxygenase in rabbit colon microsomes assessed as reduction in conversion of arachidonic acid to PGE2 at 10 uM by liquid scintillation spectrometry relative to control
Procedure, shortened: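 Rabbit distal colon mucosa (2–3 g) was homogenized in 0.1 M Tris pH 8.0, and the microsomal pellet was used fresh. Microsomes were incubated with the test agent for 10 min at 37 °C in Tris-HCl pH 8.0 with 2 mM reduced glutathione, L-tryptophan and hematin. Products were separated by isocratic HPLC (150 mM orthophosphoric acid pH 3.5, 30% acetonitrile; UV 214 nm), and PGE2-co-eluting radioactivity was counted by liquid scintillation.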

Rattus norvegicus [8] = experiment: Antiinflammatory activity in albino rat assessed as inhibition of carrageenan-induced paw edema at 80 mg/kg, po administered 30 mins prior to challenge relative to control; type: functional; procedure, shortened: as §2
Rattus norvegicus [9] = experiment: Toxic ulcerogenic effect in albino rat assessed as incidence of ulcer at 400 mg/kg, po; type: toxicity, organism-based; design: dose 400 mg/kg, route oral; conditions: in vivo; procedure, shortened: as §1
Rattus norvegicus [10] = experiment: Toxic ulcerogenic effect in albino rat assessed as incidence of ulcer at 100 mg/kg, po; type: toxicity, organism-based; design: dose 100 mg/kg, route oral; conditions: in vivo; procedure, shortened: as §1
Rattus norvegicus [11] = experiment: Antiinflammatory activity in albino rat assessed as inhibition of carrageenan-induced paw edema at 40 mg/kg, po administered 30 mins prior to challenge relative to control; type: functional; procedure, shortened: as §2

Row | Compound | Activity (Rattus norvegicus [1]) [%] | LD50 at 24 h [2] [mg/kg] | ED50 (Rattus norvegicus [3]) [mg/kg] | inhibition in vivo at 20 mg/kg (Rattus norvegicus [4]) [%] | Activity (Rattus norvegicus [5]) [%] | Activity (Rattus norvegicus [6]) [%] | Activity (Rattus norvegicus [7]) [%] | inhibition (Oryctolagus cuniculus) [%] | inhibition in vivo at 80 mg/kg (Rattus norvegicus [8]) [%] | Activity (Rattus norvegicus [9]) [%] | Activity (Rattus norvegicus [10]) [%] | inhibition in vivo at 40 mg/kg (Rattus norvegicus [11]) [%]
1 | Cc1cccc(OCC2=NCCO2)c1 | 20 | > 1000 | 76.2 | 16.6 | 50 | 70 | 90 | 70 | 64.1 | 25 | 15 | 44.6
2 | O=[N+]([O-])c1ccc(OCC2=NCCO2)cc1 | 15 | > 1000 | 60.5 | 29.2 | 50 | 70 | 100 | 85 | 77.1 | 20 | 10 | 30.4
3 | Cc1ccc(OCC2=NCCO2)c(C)c1 | 25 | > 1000 | 57.3 | 31.4 | 25 | 50 | 75 | – | 85.5 | 18 | 15 | 46.5
4 | Brc1ccc(OCC2=NCCO2)cc1 | 10 | > 1000 | 65.5 | 35.5 | 60 | 80 | 100 | 60 | 60.1 | 15 | 5 | 48.5
5 | Clc1ccccc1OCC1=NCCO1 | 30 | > 1000 | 77.5 | 13.7 | 20 | 40 | 60 | – | 45.5 | 80 | 40 | 22.2
6 | Fc1ccc(OCC2=NCCO2)cc1 | 25 | > 1000 | 75.5 | 18.5 | 25 | 40 | 50 | – | 40.5 | 75 | 50 | 30.2
7 | O=[N+]([O-])c1ccccc1OCC1=NCCO1 | 25 | > 1000 | 70.1 | 20.5 | 30 | 55 | 90 | 30 | 50.5 | 45 | 20 | 35.5
8 | CC(=O)Oc1ccccc1C(=O)O [ASPIRIN] | 90 | – | – | 30.4 | 30 | 60 | 90 | 65 | 59.6 | 90 | 80 | 35.5
9 | COc1ccc(OCC2=NCCO2)cc1 | 10 | > 1000 | 77.2 | 16.6 | 50 | 70 | 90 | 70 | 64.1 | 15 | 5 | 33.2
10 | Brc1ccccc1OCC1=NCCO1 | 20 | > 1000 | 62.5 | 20.1 | 70 | 90 | 100 | 40 | 62.8 | 40 | 10 | 29.1
11 | CCCCC1C(=O)N(c2ccccc2)N(c2ccccc2)C1=O [PHENYLBUTAZONE] | 60 | – | – | 31.3 | 30 | 60 | 90 | 60 | 57.2 | 90 | 30 | 35.5
12 | Cc1cc(OCC2=NCCO2)ccc1Cl | 30 | > 1000 | 60.2 | 22.2 | 50 | 70 | 100 | 87 | 77.1 | 40 | 20 | 45.4
13 | Fc1ccccc1OCC1=NCCO1 | 15 | > 1000 | 76.2 | 20.6 | 40 | 60 | 80 | 65 | 60.1 | 20 | 10 | 30.5
14 | Clc1ccc(OCC2=NCCO2)cc1 | 20 | > 1000 | 51.2 | 30.3 | 30 | 60 | 90 | – | 94.1 | 12 | 10 | 48.2
15 | Cc1ccccc1OCC1=NCCO1 | 20 | > 1000 | 78.3 | 3.1 | 40 | 60 | 100 | 20 | 55.3 | 40 | 10 | 29.5
16 | O=[N+]([O-])c1cccc(OCC2=NCCO2)c1 | 30 | > 1000 | 75.5 | 15.5 | 20 | 35 | 55 | – | 46.5 | 80 | 45 | 29.4
